Data as given in ChEMBL document CHEMBL1155267, “Synthesis of novel bioactive derivatives of 3-(4-chlorophenyl)-2-hydrazino-5,6,7,8-tetrahydrobenzo(b)thieno[2,3-d]pyrimidine-4(3H)-ones” (2009).

Assays:
Format in all cases: functional
[1] = system: Mus musculus; experiment: Antidepressant activity in Swiss albino mouse at 5 mg/kg, ip after 30 mins by photoactometer method; conditions: route intraperitoneal
How it was run: (§1)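 Swiss albino mice of either sex, 25–40 g, six per group, acclimatised 10 min. Baseline photoactometer counts were taken over 10 min. Dosing was 5 mg/kg i.p. in 1% CMC, with each group serving as its own control. At 20 and 50 min animals entered the chamber, rested 10 min, then counts were taken for 10 min. % depression = (control − decrease in count)/control ×100. Mean ± SEM, n=6.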

[2] = system: Mus musculus; experiment: Antidepressant activity in Swiss albino mouse at 5 mg/kg, ip after 60 mins by photoactometer method; conditions: route intraperitoneal; how it was run: as §1
[3] = system: Mus musculus; experiment: Skeletal muscle relaxant activity in Swiss albino mouse assessed as number of falls form rotarod at 5 mg/kg, ip after 30 mins by rotarod method relative to Diazepam; design: scale not given: the % may be the effect or the level left; conditions: route intraperitoneal
How it was run: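 Mice 25–40 g, six per group, were dosed at 5 mg/kg in 1% CMC, with each group serving as its own control. Falls per min on the Rotarod were recorded before dosing and 30 min after. % relaxation = (mean increase in falls − mean control)/mean control ×100. Mean ± SEM, n=6.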

[4] = system: Mus musculus; experiment: Anticonvulsant activity in Swiss albino mouse assessed as protection against PTZ-induced clonic convulsions at 8 mg/kg, ip administered after 30 mins PTZ challenge measured for 20 mins; conditions: route intraperitoneal
How it was run: (§2)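 Groups of six mice got the test suspension in 1% CMC i.p. at the stated dose. After 30 min they received aqueous PTZ 85 mg/kg s.c. and were watched for 20 min for clonic convulsions. The result is the percentage of animals protected.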

[5] = system: Mus musculus; experiment: Anticonvulsant activity in Swiss albino mouse assessed as protection against PTZ-induced clonic convulsions at 6 mg/kg, ip administered after 30 mins PTZ challenge measured for 20 mins; conditions: route intraperitoneal; how it was run: as §2
[6] = system: Mus musculus; experiment: Anticonvulsant activity in Swiss albino mouse assessed as protection against PTZ-induced clonic convulsions at 7 mg/kg, ip administered after 30 mins PTZ challenge measured for 20 mins; conditions: route intraperitoneal; how it was run: as §2
[7] = system: Mus musculus; experiment: Anticonvulsant activity in Swiss albino mouse assessed as protection against PTZ-induced clonic convulsions administered after 30 mins PTZ challenge measured for 20 mins
How it was run: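 Mice (groups of six) got the test suspension in 1% CMC i.p., then 30 min later aqueous PTZ 85 mg/kg s.c. Clonic convulsions were watched for 20 min. The number of animals protected per group served as the percentage response for calculating ED50.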

[8] = system: Mus musculus; experiment: Anticonvulsant activity in Swiss albino mouse assessed as protection against PTZ-induced clonic convulsions at 9 mg/kg, ip administered after 30 mins PTZ challenge measured for 20 mins; conditions: route intraperitoneal; how it was run: as §2
[9] = system: Mus musculus; experiment: Anticonvulsant activity in Swiss albino mouse assessed as protection against PTZ-induced clonic convulsions at 10 mg/kg, ip administered after 30 mins PTZ challenge measured for 20 mins; conditions: route intraperitoneal; how it was run: as §2
[10] = system: Mus musculus; experiment: Anticonvulsant activity in Swiss albino mouse assessed as protection against PTZ-induced clonic convulsions at 5 mg/kg, ip administered after 30 mins PTZ challenge measured for 20 mins; conditions: route intraperitoneal; how it was run: as §2
[11] = system: Mus musculus; experiment: Anticonvulsant activity in Swiss albino mouse assessed as protection against PTZ-induced clonic convulsions at 4 mg/kg, ip administered after 30 mins PTZ challenge measured for 20 mins; conditions: route intraperitoneal; how it was run: as §2
[12] = system: Mus musculus; experiment: Anticonvulsant activity in Swiss albino mouse assessed as protection against PTZ-induced clonic convulsions at 11 mg/kg, ip administered after 30 mins PTZ challenge measured for 20 mins; conditions: route intraperitoneal; how it was run: as §2

Row | Compound | Activity [1] | Activity [2] | Activity [3] | Activity [4] | Activity [5] | Activity [6] | ED50 [7] | Activity [8] | Activity [9] | Activity [10] | Activity [11] | Activity [12]
1 | Nc1nnc2n(-c3ccc(Cl)cc3)c(=O)c3c4c(sc3n12)CCCC4 | 82.24% | 88.78% | 107.52% | 100% | 16.66% | 66.66% | 6.73 mg/kg |  |  |  |  | 
2 | CCc1nnc2n(-c3ccc(Cl)cc3)c(=O)c3c4c(sc3n12)CCCC4 | 71.42% | 83.92% | 105.49% | 33.33% |  |  | 8.5 mg/kg | 66.66% | 100% |  |  | 
3 | CN1C(=O)CN=C(c2ccccc2)c2cc(Cl)ccc21 [DIAZEPAM] | 85.43% | 89.32% |  |  |  |  | 1.18 mg/kg |  |  |  |  | 
4 | O=c1c2c3c(sc2n2c(S)nnc2n1-c1ccc(Cl)cc1)CCCC3 | 81.71% | 90% | 109.62% |  | 66.66% | 100% | 5.5 mg/kg |  |  | 33.33% |  | 
5 | CCCc1nnc2n(-c3ccc(Cl)cc3)c(=O)c3c4c(sc3n12)CCCC4 | 78.78% | 90.4% | 116.62% |  | 100% |  | 4.4 mg/kg |  |  | 83.33% | 16.66% | 
6 | Cc1nnc2n(-c3ccc(Cl)cc3)c(=O)c3c4c(sc3n12)CCCC4 | 75.51% | 82.65% | 102.75% |  |  |  | 9.33 mg/kg | 33.33% | 83.33% |  |  | 100%
